Data from ChEMBL document CHEMBL1158680, “Chemical constituents and biological activities of the fruit of Zanthoxylum integrifoliolum” (1999).
Calls of active or inactive are those of the source. No cut-off for these calls is given here.

How the values were obtained:
[1] = Antiplatelet activity against rabbit platelets assessed as inhibition of arachidonic acid-induced platelet aggregation at 20 ug/ml preincubated for 3 mins by turbidimetric method; format: functional, Oryctolagus cuniculus; parameters: scale not given: the % may be the effect or the level left
Outline: (§1)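 Washed rabbit platelets were preincubated with test sample or 0.5% DMSO vehicle for 3 min at 37 °C. Inducers were thrombin 0.1 U/mL, arachidonic acid 100 μM, collagen 10 μg/mL or PAF 2 nM. Turbidimetric read-out took platelet suspension absorbance as 0% and platelet-free Tyrode's as 100% aggregation, measured at 6 min. Results are mean ± SEM with n per entry.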

[2] = system: Platelet; experiment: (§2) Antiplatelet activity against rabbit platelets assessed as inhibition of collagen-induced platelet aggregation at 100 ug/ml preincubated for 3 mins by turbidimetric method; format: functional; settings: Oryctolagus cuniculus; outline: as §1
[3] = system: Platelet; experiment: (§3) Antiplatelet activity against rabbit platelets assessed as inhibition of collagen-induced platelet aggregation at 50 ug/ml preincubated for 3 mins by turbidimetric method; format: functional; settings: Oryctolagus cuniculus; outline: as §1
[4] = Antiplatelet activity against rabbit platelets assessed as inhibition of PAF-induced platelet aggregation at 100 ug/ml preincubated for 3 mins by turbidimetric method; format: functional, Oryctolagus cuniculus; parameters: scale not given: the % may be the effect or the level left; outline: as §1
[5] = system: Aorta; experiment: Vasorelaxation activity in rat aorta assessed as inhibition of K+-induced contraction at 100 ug/ml preincubated for 15 mins relative to control; format: functional; parameters: scale not given: the % may be the effect or the level left
Outline: (§4)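 Rat aorta was preincubated with test sample or 0.1% DMSO vehicle at 37 °C for 15 min. Contraction was then evoked with high K+ (80 mM) or norepinephrine (3 μM). Response is expressed as percent of control contraction, mean ± SEM, n = 3.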

[6] = system: Aorta; experiment: Vasorelaxation activity in rat aorta assessed as inhibition of norepinephrine-induced phasic contraction at 100 ug/ml preincubated for 15 mins relative to control; format: functional; parameters: scale not given: the % may be the effect or the level left; outline: as §4
[7] = system: Aorta; experiment: Vasorelaxation activity in rat aorta assessed as inhibition of norepinephrine-induced tonic contraction at 100 ug/ml preincubated for 15 mins relative to control; format: functional; parameters: scale not given: the % may be the effect or the level left; outline: as §4
[8] = Antiplatelet activity against rabbit platelets assessed as inhibition of thrombin-induced platelet aggregation at 100 ug/ml preincubated for 3 mins by turbidimetric method; format: functional, Oryctolagus cuniculus; parameters: scale not given: the % may be the effect or the level left; outline: as §1
[9] = (§5) Antiplatelet activity against rabbit platelets assessed as inhibition of arachidonic acid-induced platelet aggregation at 100 ug/ml preincubated for 3 mins by turbidimetric method; format: functional, Oryctolagus cuniculus; parameters: scale not given: the % may be the effect or the level left; outline: as §1
[10] = as §2; format: functional, Oryctolagus cuniculus; parameters: scale not given: the % may be the effect or the level left; outline: as §1
[11] = system: Aorta; experiment: Vasorelaxation activity in rat aorta assessed as inhibition of K+-induced contraction at 30 ug/ml preincubated for 15 mins relative to control; format: functional; parameters: scale not given: the % may be the effect or the level left; outline: as §4
[12] = system: Aorta; experiment: Vasorelaxation activity in rat aorta assessed as inhibition of norepinephrine-induced phasic contraction at 30 ug/ml preincubated for 15 mins relative to control; format: functional; parameters: scale not given: the % may be the effect or the level left; outline: as §4
[13] = system: Aorta; experiment: Vasorelaxation activity in rat aorta assessed as inhibition of norepinephrine-induced tonic contraction at 30 ug/ml preincubated for 15 mins relative to control; format: functional; parameters: scale not given: the % may be the effect or the level left; outline: as §4
[14] = Antiplatelet activity against rabbit platelets assessed as inhibition of arachidonic acid-induced platelet aggregation at 10 ug/ml preincubated for 3 mins by turbidimetric method; format: functional, Oryctolagus cuniculus; parameters: scale not given: the % may be the effect or the level left; outline: as §1
[15] = Antiplatelet activity against rabbit platelets assessed as inhibition of PAF-induced platelet aggregation at 50 ug/ml preincubated for 3 mins by turbidimetric method; format: functional, Oryctolagus cuniculus; parameters: scale not given: the % may be the effect or the level left; outline: as §1
[16] = Antiplatelet activity against rabbit platelets assessed as inhibition of thrombin-induced platelet aggregation at 50 ug/ml preincubated for 3 mins by turbidimetric method; format: functional, Oryctolagus cuniculus; parameters: scale not given: the % may be the effect or the level left; outline: as §1
[17] = (§6) Antiplatelet activity against rabbit platelets assessed as inhibition of arachidonic acid-induced platelet aggregation at 50 ug/ml preincubated for 3 mins by turbidimetric method; format: functional, Oryctolagus cuniculus; parameters: scale not given: the % may be the effect or the level left; outline: as §1
[18] = as §3; format: functional, Oryctolagus cuniculus; parameters: scale not given: the % may be the effect or the level left; outline: as §1
[19] = Antiplatelet activity against rabbit platelets assessed as inhibition of PAF-induced platelet aggregation at 20 ug/ml preincubated for 3 mins by turbidimetric method; format: functional, Oryctolagus cuniculus; parameters: scale not given: the % may be the effect or the level left; outline: as §1
[20] = Antiplatelet activity against rabbit platelets assessed as inhibition of thrombin-induced platelet aggregation at 20 ug/ml preincubated for 3 mins by turbidimetric method; format: functional, Oryctolagus cuniculus; parameters: scale not given: the % may be the effect or the level left; outline: as §1
[21] = system: Platelet; experiment: as §5; format: functional; settings: Oryctolagus cuniculus; outline: as §1
[22] = system: Platelet; experiment: as §6; format: functional; settings: Oryctolagus cuniculus; outline: as §1
[23] = Antiplatelet activity against rabbit platelets assessed as inhibition of collagen-induced platelet aggregation at 20 ug/ml preincubated for 3 mins by turbidimetric method; format: functional, Oryctolagus cuniculus; parameters: scale not given: the % may be the effect or the level left; outline: as §1
[24] = Antiplatelet activity against rabbit platelets assessed as inhibition of PAF-induced platelet aggregation at 25 ug/ml preincubated for 3 mins by turbidimetric method; format: functional, Oryctolagus cuniculus; parameters: scale not given: the % may be the effect or the level left; outline: as §1
[25] = system: Aorta; experiment: Vasorelaxation activity in rat aorta assessed as inhibition of K+-induced contraction at 12.5 ug/ml preincubated for 15 mins relative to control; format: functional; parameters: scale not given: the % may be the effect or the level left; outline: as §4
[26] = system: Aorta; experiment: Vasorelaxation activity in rat aorta assessed as inhibition of K+-induced contraction at 3.8 ug/ml preincubated for 15 mins relative to control; format: functional; parameters: scale not given: the % may be the effect or the level left; outline: as §4
[27] = system: Aorta; experiment: Vasorelaxation activity in rat aorta assessed as inhibition of norepinephrine-induced phasic contraction at 12.5 ug/ml preincubated for 15 mins relative to control; format: functional; parameters: scale not given: the % may be the effect or the level left; outline: as §4
[28] = system: Aorta; experiment: Vasorelaxation activity in rat aorta assessed as inhibition of norepinephrine-induced tonic contraction at 12.5 ug/ml preincubated for 15 mins relative to control; format: functional; parameters: scale not given: the % may be the effect or the level left; outline: as §4
[29] = Antiplatelet activity against rabbit platelets assessed as inhibition of thrombin-induced platelet aggregation at 25 ug/ml preincubated for 3 mins by turbidimetric method; format: functional, Oryctolagus cuniculus; parameters: scale not given: the % may be the effect or the level left; outline: as §1
[30] = Antiplatelet activity against rabbit platelets assessed as inhibition of arachidonic acid-induced platelet aggregation at 25 ug/ml preincubated for 3 mins by turbidimetric method; format: functional, Oryctolagus cuniculus; parameters: scale not given: the % may be the effect or the level left; outline: as §1
[31] = Antiplatelet activity against rabbit platelets assessed as inhibition of collagen-induced platelet aggregation at 25 ug/ml preincubated for 3 mins by turbidimetric method; format: functional, Oryctolagus cuniculus; parameters: scale not given: the % may be the effect or the level left; outline: as §1
[32] = system: Aorta; experiment: Vasorelaxation activity in rat aorta assessed as inhibition of K+-induced contraction at 50 ug/ml preincubated for 15 mins relative to control; format: functional; parameters: scale not given: the % may be the effect or the level left; outline: as §4
[33] = system: Aorta; experiment: Vasorelaxation activity in rat aorta assessed as inhibition of K+-induced contraction at 15 ug/ml preincubated for 15 mins relative to control; format: functional; parameters: scale not given: the % may be the effect or the level left; outline: as §4
[34] = system: Aorta; experiment: Vasorelaxation activity in rat aorta assessed as inhibition of K+-induced contraction at 5 ug/ml preincubated for 15 mins relative to control; format: functional; parameters: scale not given: the % may be the effect or the level left; outline: as §4
[35] = system: Aorta; experiment: Vasorelaxation activity in rat aorta assessed as inhibition of norepinephrine-induced phasic contraction at 50 ug/ml preincubated for 15 mins relative to control; format: functional; parameters: scale not given: the % may be the effect or the level left; outline: as §4
[36] = system: Aorta; experiment: Vasorelaxation activity in rat aorta assessed as inhibition of norepinephrine-induced phasic contraction at 15 ug/ml preincubated for 15 mins relative to control; format: functional; parameters: scale not given: the % may be the effect or the level left; outline: as §4
[37] = system: Aorta; experiment: Vasorelaxation activity in rat aorta assessed as inhibition of norepinephrine-induced tonic contraction at 50 ug/ml preincubated for 15 mins relative to control; format: functional; parameters: scale not given: the % may be the effect or the level left; outline: as §4
[38] = system: Aorta; experiment: Vasorelaxation activity in rat aorta assessed as inhibition of norepinephrine-induced tonic contraction at 15 ug/ml preincubated for 15 mins relative to control; format: functional; parameters: scale not given: the % may be the effect or the level left; outline: as §4

For `CCCCCCCCCCCC(C)=O` [2-TRIDECANONE], the Activity [1] was 63.5%, the Activity [2] was “inactive” and the Activity [3] was “inactive”.

With `COc1ccc(-c2oc3c(OC)c(OC)cc(O)c3c(=O)c2O)cc1` [TAMBULIN] the Activity [4] was 78.6%, the Activity [5] was 104.7% and the Activity [6] was 100.2%. It also gave an Activity [7] of 98.6%, an Activity [8] of 81.1% and an Activity [9] of 73.3%. For the same compound, the Activity [10] was 64.9%.

Compound `COc1ccc(-c2oc3c(OC)c(O)cc(O)c3c(=O)c2O)cc1` [PRUDOMESTIN] has an Activity [4] of 73.3%, an Activity [5] of 36.7% and an Activity [11] of 83.4%. For the same compound, the Activity [6] was 20%, the Activity [12] was 100.6% and the Activity [7] was 46.7%. The Activity [13] was 97.8%, the Activity [8] was 87.5% and the Activity [9] was 0%. It also gave an Activity [1] of 0%, an Activity [14] of 64.5% and an Activity [10] of 58.1%.

Compound `CC(=O)Oc1ccccc1C(=O)O` [ASPIRIN] has an Activity [15] of 90.1%, an Activity [16] of 92.1% and an Activity [17] of 0%. For the same compound, the Activity [1] was 42.7%, the Activity [14] was 90.2% and the Activity [18] was 87.1%.

For `c1cc2c(cc1[C@H]1OC[C@H]3[C@@H]1CO[C@@H]3c1ccc3c(c1)OCO3)OCO2` [SESAMIN], the Activity [19] was 83.7%, the Activity [20] was 87.8% and the Activity [21] was “inactive”. For the same compound, the Activity [22] was “inactive”, the Activity [1] was 82.3% and the Activity [2] was “inactive”. The Activity [3] was “inactive” and the Activity [23] was 83.2%.

With `COc1cccc2c1c1ccnc3ccc(=O)n2c31` the Activity [24] was 84.8%, the Activity [25] was 57.9% and the Activity [26] was 74.5%. It also gave an Activity [27] of 88.4%, an Activity [28] of 78.9% and an Activity [29] of 90.3%. It also gave an Activity [30] of 80.4% and an Activity [31] of 76.3%.

`O=c1ccc2nccc3c4ccccc4n1c23` [CANTHIN-6-ONE] showed an Activity [4] of 36.4%, an Activity [8] of 85.3% and an Activity [9] of 4.2%. For the same compound, the Activity [17] was 57.3% and the Activity [10] was 7.9%.

In the case of `CCCCCCC(=O)CC/C=C/C=C/C(=O)NCC(C)C` [LANYUAMIDE I], the Activity [4] is reported as 0%, the Activity [15] is reported as 20% and the Activity [19] is reported as 76%. For the same compound, the Activity [32] was 28.6%, the Activity [33] was 47.6% and the Activity [34] was 82%. The Activity [35] was 77.1%, the Activity [36] was 100% and the Activity [37] was 45.5%. For the same compound, the Activity [38] was 77.1%, the Activity [8] was 8.9% and the Activity [16] was 75.7%. The Activity [20] was 80.4%, the Activity [9] was 0% and the Activity [17] was 0%. It also gave an Activity [1] of 15.6%, an Activity [10] of 0% and an Activity [18] of 0%. It also gave an Activity [23] of 2.7%.
